Experimental findings from ChEMBL document CHEMBL1126849, “Synthesis of A-ring fluorinated derivatives of (17 alpha,20E/Z)-[125I]iodovinylestradiols: effect on receptor binding and receptor-mediated target tissue uptake” (J Med Chem, 1993) are described below.

Each structure is given as a SMILES string.

Holding throughout (settings): in vivo
Series [1] relates to Rattus norvegicus. In words: Biodistribution in liver of Iimmature female rat after 1 hr administration of 3 micro Ci (111 kBq) in the presence of (+E2). The format is ADME, organism-based. Summed up: (§1)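 Immature female Long Evans rats (21–24 days, 45–70 g), unanesthetized in retention cages, given 3 µCi (111 kBq) 125I-labeled steroid i.v. via lateral tail vein. Vehicle was ethanol diluted in saline containing 1% Tween-80, giving 9% ethanol final. The blocking group received 60 µg unlabeled estradiol co-injected. Rats were killed under ether by axillary bleeding, and tissues were KCl-washed and gamma-counted. Data are %ID/g, mean ± SE, n=3–5.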

In series [2] the test system is Rattus norvegicus. In words: Biodistribution in uterus/blood of immature female rat after 12 hour administration of 3 micro Ci (111 kBq) in the absence of 60 microg estradiol. The format is ADME, organism-based. Summed up:
(§2)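 Immature female Long Evans rats (21–24 days, 45–70 g), 3–5 per group, unanesthetized in retention cages, given 3 μCi (111 kBq) 125I-labeled steroid by lateral tail vein. Vehicle: ethanol diluted with saline containing 1% Tween-80, final ethanol 9%. +E2 group co-injected 60 μg unlabeled estradiol (1 h only). Killed under ether; tissues KCl-washed, weighed, gamma-counted. Output: %ID/g (mean, SE) and uterus to blood or nontarget (muscle, spleen, lungs) ratios.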

Series [3] deals with Rattus norvegicus. In words: Biodistribution in uterus/spleen, muscle, lungs of immature female rat after 12 hour administration of 3 micro Ci (111 kBq) in the absence of 60 microg estradiol. It is filed as ADME, organism-based. Summed up: as §2
Series [4] relates to Rattus norvegicus. In words: Biodistribution in uterus/spleen, muscle, lungs of immature female rat after 1 hr administration of 3 micro Ci (111 kBq) in the absence of 60 microg estradiol. It is filed as ADME, organism-based. Summed up:
as §2

The test system of series [5] is Rattus norvegicus. Kind of series: Biodistribution in uterus/spleen, muscle, lungs of immature female rat after 1 hr administration of 3 micro Ci (111 kBq) in the presence of (+E2). It is filed as ADME, organism-based. Summed up: as §2
For series [6], the system named is Rattus norvegicus. Kind of series: Biodistribution in uterus/spleen, muscle, lungs of immature female rat after 5 hour administration of 3 micro Ci (111 kBq) in the absence of 60 microg estradiol. The format is ADME, organism-based. Summed up:
as §2

The subject of series [7] is Rattus norvegicus. In words: Biodistribution in uterus/spleen, muscle, lungs of immature female rat after 3 hour administration of 3 micro Ci (111 kBq) in the absence of 60 microg estradiol. It is filed as ADME, organism-based. Summed up: as §2
Series [8] has as its system Rattus norvegicus. In words: Biodistribution in spleen of Immature Female rat after 5 hour administration of 3 micro Ci (111 kBq) in the absence of 60 microg estradiol. The format is ADME, organism-based. Summed up: (§3)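 Immature female Long Evans rats (21–24 days, 45–70 g), three to five per group, given 125I-labeled steroid (3 μCi, 111 kBq) by lateral tail vein without anesthesia. Vehicle: ethanol diluted in saline with 1% Tween-80, final ethanol 9%, 0.22 μm filtered. +E2 groups received 60 μg unlabeled estradiol co-injected. Killed under ether at set times; tissues KCl-washed, blotted, weighed, gamma counted; %ID/g, mean with SE.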

Series [9] has as its system Rattus norvegicus. In words: Biodistribution in thyroid of Immature Female rat after 1 hr administration of 3 micro Ci (111 kBq) in the presence of (+E2). It is filed as ADME, organism-based, Thyroid gland. Summed up:
as §3

For series [10], the system named is Rattus norvegicus. In words: Biodistribution in thyroid of Immature Female rat after 5 hour administration of 3 micro Ci (111 kBq) in the absence of 60 microg estradiol. It is filed as ADME, organism-based, Thyroid gland. Summed up: as §3
Series [11] relates to Rattus norvegicus. In words: Biodistribution in fat of Immature Female rat after 3 hour administration of 3 micro Ci (111 kBq) in the absence of 60 microg estradiol. It is filed as ADME, organism-based, Adipose tissue. Summed up:
as §1

Series [12] concerns Rattus norvegicus. Kind of series: Biodistribution in fat of Immature Female rat after 5 hour administration of 3 micro Ci (111 kBq) in the absence of 60 microg estradiol. The format is ADME, organism-based, Adipose tissue. Summed up:
as §1

In series [13] the test system is Rattus norvegicus. Kind of series: Biodistribution in uterus of Immature Female rat after 5 hour administration of 3 micro Ci (111 kBq) in the absence of 60 microg estradiol. The format is ADME, organism-based. Summed up: as §2
For series [14], the system named is Rattus norvegicus. In words: Biodistribution in blood of Immature Female rat after 1 hr administration of 3 micro Ci (111 kBq) in the absence of 60 microg estradiol. It is filed as ADME, organism-based. Summed up:
as §1

Series [15] concerns Rattus norvegicus. In words: Biodistribution in lungs of Immature Female rat after 3 hour administration of 3 micro Ci (111 kBq) in the absence of 60 microg estradiol. It is filed as ADME, organism-based, Lung. Summed up:
as §1

For series [16], the system named is Rattus norvegicus. In words: Biodistribution in muscle of Immature Female rat after 12 hour administration of 3 micro Ci (111 kBq) in the absence of 60 microg estradiol. It is filed as ADME, organism-based, Muscle tissue. Summed up: as §3
The subject of series [17] is Rattus norvegicus. Kind of series: Biodistribution in muscle of Immature Female rat after 3 hour administration of 3 micro Ci (111 kBq) in the absence of 60 microg estradiol. The format is ADME, organism-based, Muscle tissue. Summed up:
as §3

For series [18], the system named is Rattus norvegicus. In words: Biodistribution in muscle of Immature Female rat after 5 hour administration of 3 micro Ci (111 kBq) in the absence of 60 microg estradiol. It is filed as ADME, organism-based, Muscle tissue. Summed up: as §3
Series [19] deals with Rattus norvegicus. In words: Biodistribution in spleen of Immature Female rat after 12 hour administration of 3 micro Ci (111 kBq) in the absence of 60 microg estradiol. The format is ADME, organism-based. Summed up:
as §3

In series [20] the test system is Rattus norvegicus. Kind of series: Biodistribution in uterus / spleen, muscle, lungs of Immature Female rat after 1 hr administration of 3 micro Ci (111 kBq) in the absence of 60 microg estradiol. The format is ADME, organism-based. Summed up:
(§4)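 Same in vivo procedure: immature female Long Evans rats (21–24 days), three to five per group, 3 μCi (111 kBq) tracer i.v. via tail vein in 9% ethanol/saline/1% Tween-80, ± 60 μg estradiol co-injected at 1 h. Uterus %ID/g (gamma counting) divided by blood, or by nontarget organ (muscle, spleen, lungs), %ID/g to give ratios.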

The subject of series [21] is Rattus norvegicus. Kind of series: Biodistribution in uterus / spleen, muscle, lungs of Immature Female rat after 1 hr administration of 3 micro Ci (111 kBq) in the presence of (+E2). The format is ADME, organism-based. Summed up: as §4
Series [22] relates to Rattus norvegicus. Kind of series: Biodistribution in kidney of Immature Female rat after 1 hr administration of 3 micro Ci (111 kBq) in the absence of 60 microg estradiol. It is filed as ADME, organism-based. Summed up: as §1
For series [23], the system named is Rattus norvegicus. Kind of series: Biodistribution in kidney of Immature Female rat after 1 hr administration of 3 micro Ci (111 kBq) in the presence of (+E2). It is filed as ADME, organism-based. Summed up:
as §1

The subject of series [24] is Rattus norvegicus. Kind of series: Biodistribution in kidney of Immature Female rat after 3 hour administration of 3 micro Ci (111 kBq) in the absence of 60 microg estradiol. The format is ADME, organism-based. Summed up: as §1
In series [25] the test system is Rattus norvegicus. Kind of series: Biodistribution in liver of Immature Female rat after 1 hr administration of 3 micro Ci (111 kBq) in the presence of (+E2). The format is ADME, organism-based. Summed up: as §1
Series [26] relates to Rattus norvegicus. In words: Biodistribution in liver of Immature Female rat after 5 hour administration of 3 micro Ci (111 kBq) in the absence of 60 microg estradiol. The format is ADME, organism-based. Summed up: as §1
Series [27] relates to Rattus norvegicus. In words: Biodistribution in lungs of Immature Female rat after 1 hr administration of 3 micro Ci (111 kBq) in the absence of 60 microg estradiol. It is filed as ADME, organism-based, Lung. Summed up: as §1
For series [28], the system named is Rattus norvegicus. Kind of series: Biodistribution in uterus / blood of Immature Female rat after 1 hr administration of 3 micro Ci (111 kBq) in the absence of 60 microg estradiol. It is filed as ADME, organism-based. Summed up:
as §4

The subject of series [29] is Rattus norvegicus. Kind of series: Biodistribution in uterus / spleen, muscle, lungs of Immature Female rat after 12 hour administration of 3 micro Ci (111 kBq) in the absence of 60 microg estradiol. It is filed as ADME, organism-based. Summed up:
as §4

Series [30] has as its system Rattus norvegicus. Kind of series: Biodistribution in uterus of Immature Female rat after 1 hr administration of 3 micro Ci (111 kBq) in the presence of (+E2). It is filed as ADME, organism-based. Summed up:
as §2

Series [31] deals with Rattus norvegicus. In words: Biodistribution in blood of immature femalee rat after 1 hr administration of 3 micro Ci (111 kBq) in the presence of (+E2). The format is ADME, organism-based. Summed up:
as §1

Regarding `CO[C@H]1C[C@@]2(C)[C@@H](CC[C@@]2(O)/C=C/I)[C@@H]2CCc3cc(O)c(F)cc3[C@H]21`, in the series on Rattus norvegicus [1], the ID/g is on record as 4.4%.

On to `C[C@]12CC[C@@H]3c4cc(F)c(O)cc4CC[C@H]3[C@@H]1CC[C@@]2(O)/C=C/I`, for which the ID/g in the series with Rattus norvegicus [2] was 0.92%; in the series with Rattus norvegicus [3], 1.25%; in the series with Rattus norvegicus [4], 1.42%; in the series on Rattus norvegicus [5], 0.81%; in the series on Rattus norvegicus [6], 1.14%; in the series on Rattus norvegicus [7], 1.49%.

For `CO[C@H]1C[C@@]2(C)[C@@H](CC[C@@]2(O)/C=C\I)[C@@H]2CCc3cc(O)c(F)cc3[C@H]21`, the ID/g is recorded as 0.38% with Rattus norvegicus [8]; 170% in the series on Rattus norvegicus [9]; 1210% in the series with Rattus norvegicus [10]; 1.15% with Rattus norvegicus [11]; 0.66% in the series on Rattus norvegicus [12]; 8.81% with Rattus norvegicus [13]. For the same molecule, the ID/g in the series with Rattus norvegicus [14] amounted to 0.54%; with Rattus norvegicus [15], 0.54%; in the series on Rattus norvegicus [16] it was 0.1%; in the series with Rattus norvegicus [17], 0.38%; in the series on Rattus norvegicus [18], 0.29%; with Rattus norvegicus [19], 0.22%. For the same molecule, the ID/g in the series with Rattus norvegicus [20] is reported as 13.04%; in the series on Rattus norvegicus [21], 0.64%; with Rattus norvegicus [22], 1.56%; in the series on Rattus norvegicus [23] it was 2.83%; in the series with Rattus norvegicus [24], 1.02%; with Rattus norvegicus [25], 10.39%. In addition, the ID/g with Rattus norvegicus [26] is listed as 1.12%; in the series on Rattus norvegicus [27], 0.76%; in the series on Rattus norvegicus [29], 33.82%; in the series on Rattus norvegicus [30], 0.94%. For the same molecule, the uterus/blood ratio in the series with Rattus norvegicus [28] stood at 15.7.

Take `CO[C@H]1C[C@@]2(C)[C@@H](CC[C@@]2(O)/C=C\I)[C@@H]2CCc3c(ccc(O)c3F)[C@H]21`: the ID/g with Rattus norvegicus [31] is listed as 0.81%.

`CO[C@H]1C[C@@]2(C)[C@@H](CC[C@@]2(O)/C=C/I)[C@@H]2CCc3c(ccc(O)c3F)[C@H]21`: the ID/g in the series on Rattus norvegicus [8] is reported as 0.39%; in the series with Rattus norvegicus [9], 71%; with Rattus norvegicus [10], 274%; with Rattus norvegicus [11] it was 2.04%; with Rattus norvegicus [12] it was 1.69%; in the series with Rattus norvegicus [13] it was 12.04%. The ID/g in the series on Rattus norvegicus [14] was 0.26%; in the series with Rattus norvegicus [15], 0.69%; in the series with Rattus norvegicus [16] it was 0.25%; in the series on Rattus norvegicus [17], 0.56%; in the series on Rattus norvegicus [18] it was 0.45%; with Rattus norvegicus [19], 0.22%. Further, the ID/g in the series on Rattus norvegicus [20] amounted to 9.17%; in the series with Rattus norvegicus [21], 1.02%; in the series with Rattus norvegicus [22] it was 2.03%; in the series on Rattus norvegicus [23], 1.28%; with Rattus norvegicus [24], 1.3%; in the series with Rattus norvegicus [25], 3.24%. For the same molecule, the ID/g turned out to be 2.72% with Rattus norvegicus [26], 1.07% in the series with Rattus norvegicus [27], 50.9% in the series with Rattus norvegicus [29] and 1.02% in the series on Rattus norvegicus [30]. Moreover, the uterus/blood ratio with Rattus norvegicus [28] was 30.4.
